We go through six compounds from ChEMBL document CHEMBL1152403, “Synthesis and evaluation of new endomorphin analogues modified at the Pro(2) residue” (Bioorg Med Chem Lett, 2009).

In general, Ki refers to a measure of affinity in units of concentration, obtained from inhibition or displacement. High values mean lower affinity, low ones higher affinity. By inhibition is commonly meant the change of the read-out against control, counted positive when it falls. One may read the IC50 as the concentration needed to halve the response being measured.

Molecules are shown by their SMILES. Where a SMILES comes first, the peptide text is derived from it. [ ]: non-standard residue; d: D form. Dha = C=C(N)C(=O)O

In test [1] the target is Delta-type opioid receptor (Rattus norvegicus, UniProt P33533). Nature of the test: Displacement of [3H][…] from delta opioid receptor in rat brain membrane by liquid scintillation counting. It counts as cell membranes. A general note: Loss of bound radioactivity is the signal in a displacement assay; it reports binding, not function.
Test [2] is filed under the species Rattus norvegicus. In words: Selectivity ratio of Ki for delta opioid receptor in rat brain membrane to Ki for mu opioid receptor in rat brain membrane. The format is cell membranes.
Test [3] has as its target Mu-type opioid receptor (Rattus norvegicus, UniProt P33535). In words: Displacement of [3H]DAMGO from mu opioid receptor in rat brain membrane by liquid scintillation counting. It counts as cell membranes.
For test [4], the target named is Delta-type opioid receptor (Mus musculus) (UniProt P32300). In words: Agonist activity at delta opioid receptor in mouse vas deference assessed as inhibition of electrically-stimulated contraction at 1 uM. The format is functional.
Test [5] addresses Mu-type opioid receptor (Cavia porcellus, UniProt P97266). In words: Agonist activity at mu opioid receptor in guinea pig ileum assessed as inhibition of electrically-stimulated contraction. It counts as functional, tissue-based. In short, it runs like this: (§1)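 Isolated-tissue bioassay of inhibition of electrically evoked contraction (MVD for δ, GPI/LMMP for μ). IC50 is the mean of at least four experiments. IC50, relative potency and standard errors were obtained by fitting the data to the Hill equation by computerized non-linear least squares.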

The target in test [6] is Delta-type opioid receptor (Mus musculus, UniProt P32300). Nature of the test: Agonist activity at delta opioid receptor in mouse vas deference assessed as inhibition of electrically-stimulated contraction. The format is functional. The essentials:
as §1

Sequence of Delta-type opioid receptor (Rattus norvegicus, UniProt P33533) (P33533 whole entry): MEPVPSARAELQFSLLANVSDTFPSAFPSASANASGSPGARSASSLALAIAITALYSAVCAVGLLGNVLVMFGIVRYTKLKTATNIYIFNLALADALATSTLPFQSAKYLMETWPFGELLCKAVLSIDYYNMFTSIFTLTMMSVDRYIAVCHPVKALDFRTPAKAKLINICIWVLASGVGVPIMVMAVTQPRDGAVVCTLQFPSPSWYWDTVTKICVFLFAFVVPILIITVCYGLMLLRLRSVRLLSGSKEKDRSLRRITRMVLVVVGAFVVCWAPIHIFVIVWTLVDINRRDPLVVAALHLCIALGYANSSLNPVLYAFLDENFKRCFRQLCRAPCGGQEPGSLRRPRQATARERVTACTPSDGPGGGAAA
Sequence of Mu-type opioid receptor (Rattus norvegicus, UniProt P33535) (P33535 whole entry): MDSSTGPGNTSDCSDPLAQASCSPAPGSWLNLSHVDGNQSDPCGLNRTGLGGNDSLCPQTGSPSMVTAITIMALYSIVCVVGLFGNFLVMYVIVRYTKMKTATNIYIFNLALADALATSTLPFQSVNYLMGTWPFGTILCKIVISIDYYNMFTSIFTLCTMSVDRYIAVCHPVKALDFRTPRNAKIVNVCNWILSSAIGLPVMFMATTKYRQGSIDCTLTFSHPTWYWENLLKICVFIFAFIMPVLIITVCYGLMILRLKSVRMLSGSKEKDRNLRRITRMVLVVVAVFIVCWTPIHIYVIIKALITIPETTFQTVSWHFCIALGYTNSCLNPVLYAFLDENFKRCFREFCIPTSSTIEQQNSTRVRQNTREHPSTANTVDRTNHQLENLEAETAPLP
Sequence of Mu-type opioid receptor (Cavia porcellus, UniProt P97266) (P97266 whole entry): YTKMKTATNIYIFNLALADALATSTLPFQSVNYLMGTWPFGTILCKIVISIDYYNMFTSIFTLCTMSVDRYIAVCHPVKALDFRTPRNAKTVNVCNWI
Sequence of Delta-type opioid receptor (Mus musculus) (P32300 whole entry): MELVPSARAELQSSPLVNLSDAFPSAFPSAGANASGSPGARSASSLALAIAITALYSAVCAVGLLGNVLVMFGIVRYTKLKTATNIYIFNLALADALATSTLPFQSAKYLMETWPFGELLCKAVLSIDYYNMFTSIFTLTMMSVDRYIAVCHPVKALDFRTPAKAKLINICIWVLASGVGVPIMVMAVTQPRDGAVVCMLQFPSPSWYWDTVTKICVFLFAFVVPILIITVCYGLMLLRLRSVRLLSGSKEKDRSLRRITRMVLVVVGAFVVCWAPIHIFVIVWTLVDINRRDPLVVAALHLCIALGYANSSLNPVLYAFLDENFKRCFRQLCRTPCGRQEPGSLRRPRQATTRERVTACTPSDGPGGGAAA
Sequence of Delta-type opioid receptor (Mus musculus, UniProt P32300) (P32300 whole entry): as above

Turning to `C=C(NC(=O)[C@@H](N)Cc1ccc(O)cc1)C(=O)N[C@@H](Cc1ccccc1)C(=O)N[C@@H](Cc1ccccc1)C(N)=O` (H-Y[Dha]FF-NH2), the Ki in test [1] was 710 nM; in test [3], 34 nM. Also, the Ratio Ki in test [2] worked out at 21.
For `NC(=O)[C@H](Cc1ccccc1)NC(=O)[C@H](Cc1c[nH]c2ccccc12)NC(=O)[C@@H]1CCN1C(=O)[C@@H](N)Cc1ccc(O)cc1` the same measures were 3500 nM, 2.3 nM and 1500.
For `NC(=O)[C@H](Cc1ccccc1)NC(=O)[C@H](Cc1ccccc1)NC(=O)C1CN(C(=O)[C@@H](N)Cc2ccc(O)cc2)C1`, the inhibition in test [4] worked out at 13%. Moreover, the Ki is 6900 nM in test [1] and 210 nM in test [3]. For the same compound, the Ratio Ki in test [2] worked out at 32.
Take `NC(=O)[C@H](Cc1ccccc1)NC(=O)[C@H](Cc1c[nH]c2ccccc12)NC(=O)C1CN(C(=O)[C@@H](N)Cc2ccc(O)cc2)C1`: the Ki in test [1] is 40 nM; in test [3], 34 nM. In addition, the Ratio Ki in test [2] worked out at 1.2.
For the compound `NC(=O)[C@H](Cc1ccccc1)NC(=O)[C@H](Cc1ccccc1)NC(=O)[C@@H]1C=CCN1C(=O)[C@@H](N)Cc1ccc(O)cc1`, the concentration for half-maximal inhibition (IC50) was found to be 14000 nM in test [5] and 70000 nM in test [6]. In test [3], this compound gave a Ki of 6.5 nM.
Turning to `NC(=O)[C@H](Cc1ccccc1)NC(=O)[C@H](Cc1ccccc1)NC(=O)[C@@H]1CCN1C(=O)[C@@H](N)Cc1ccc(O)cc1`, the values for the Ki in test [1] and in test [3] were 5100 nM and 5.6 nM, respectively. The Ratio Ki in test [2] was determined as 920.
